Converted amounts (≈) assume the structure as drawn.
Key:
[1] = Inhibition of Escherichia coli topoisomerase assessed as reduction in relaxation of supercoiled pNO1 DNA measured after 30 mins by fluorescence assay
In short: (§1)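 Enzyme run per an earlier-reported procedure; IC50 fitted from seven inhibitor concentrations, mean of three independent measurements.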

[2] = Inhibition of Staphylococcus aureus topoisomerase assessed as reduction in relaxation of supercoiled pNO1 DNA measured after 30 mins by fluorescence assay; in short: as §1
[3] = target: DNA gyrase (Escherichia coli, UniProt P0AES4+P0AES6); experiment: Inhibition of Escherichia coli DNA gyrase assessed as reduction in supercoiling of relaxed pNO1 DNA measured after 30 mins by fluorescence assay
[4] = target: DNA gyrase (Staphylococcus aureus, UniProt P0A0K8+P20831); experiment: Inhibition of Staphylococcus aureus DNA gyrase assessed reduction in supercoiling of relaxed pNO1 DNA measured after 30 mins by fluorescence assay
[5] = system: Staphylococcus aureus; experiment: Antibacterial activity against Staphylococcus aureus ATCC 29213 assessed as inhibition of bacterial growth by CLSI protocol based broth microdilution assay; assay type: functional
[6] = system: Staphylococcus aureus; experiment: Antibacterial activity against methicillin-resistant Staphylococcus aureus ATCC 43300 assessed as inhibition of bacterial growth by CLSI protocol based broth microdilution assay; assay type: functional
In short: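 Minimum inhibitory concentration by standard serial broth microdilution following CLSI guidelines. Medium was MHBII broth (22 g/L powder: beef extract, casein acid hydrolysate, starch), with MHBII agar (14 g agar per L broth). Where noted, assayed without and with efflux pump substrate phenylalanine-arginine β-naphthylamide (PAβN).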

[7] = system: Enterococcus faecalis; experiment: Antibacterial activity against Enterococcus faecalis ATCC 29212 assessed as inhibition of bacterial growth by CLSI protocol based broth microdilution assay; assay type: functional
[8] = system: Acinetobacter baumannii; experiment: Antibacterial activity against Acinetobacter baumannii ATCC 17978 assessed as inhibition of bacterial growth by CLSI protocol based broth microdilution assay; assay type: functional
[9] = system: Pseudomonas aeruginosa; experiment: Antibacterial activity against Pseudomonas aeruginosa ATCC 27853 assessed as inhibition of bacterial growth by CLSI protocol based broth microdilution assay; assay type: functional
[10] = system: Klebsiella pneumoniae; experiment: Antibacterial activity against Klebsiella pneumoniae ATCC 10031 assessed as inhibition of bacterial growth by CLSI protocol based broth microdilution assay; assay type: functional
[11] = system: Escherichia coli; experiment: Antibacterial activity against Escherichia coli ATCC 25922 assessed as inhibition of bacterial growth by CLSI protocol based broth microdilution assay; assay type: functional

DNA gyrase (Staphylococcus aureus, UniProt P0A0K8+P20831), sequence (P0A0K8 whole entry): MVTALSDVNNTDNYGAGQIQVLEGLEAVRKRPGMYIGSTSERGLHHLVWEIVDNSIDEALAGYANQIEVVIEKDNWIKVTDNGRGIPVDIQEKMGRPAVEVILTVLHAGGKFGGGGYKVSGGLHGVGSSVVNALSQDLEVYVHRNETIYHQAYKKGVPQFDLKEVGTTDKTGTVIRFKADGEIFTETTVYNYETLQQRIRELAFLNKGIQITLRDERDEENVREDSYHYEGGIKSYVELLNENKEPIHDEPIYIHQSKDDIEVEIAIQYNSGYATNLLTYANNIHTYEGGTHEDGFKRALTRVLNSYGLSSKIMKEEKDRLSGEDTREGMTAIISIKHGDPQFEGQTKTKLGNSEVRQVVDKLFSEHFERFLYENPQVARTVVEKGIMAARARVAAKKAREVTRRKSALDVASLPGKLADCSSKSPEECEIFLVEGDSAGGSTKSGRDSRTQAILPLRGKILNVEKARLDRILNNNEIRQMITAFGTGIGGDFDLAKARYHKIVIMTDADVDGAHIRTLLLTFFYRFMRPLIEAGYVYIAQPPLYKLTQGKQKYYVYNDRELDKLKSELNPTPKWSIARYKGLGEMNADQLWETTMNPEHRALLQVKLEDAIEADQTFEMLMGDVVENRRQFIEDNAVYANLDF
DNA gyrase (Staphylococcus aureus, UniProt P0A0K8+P20831), sequence (P20831 whole entry): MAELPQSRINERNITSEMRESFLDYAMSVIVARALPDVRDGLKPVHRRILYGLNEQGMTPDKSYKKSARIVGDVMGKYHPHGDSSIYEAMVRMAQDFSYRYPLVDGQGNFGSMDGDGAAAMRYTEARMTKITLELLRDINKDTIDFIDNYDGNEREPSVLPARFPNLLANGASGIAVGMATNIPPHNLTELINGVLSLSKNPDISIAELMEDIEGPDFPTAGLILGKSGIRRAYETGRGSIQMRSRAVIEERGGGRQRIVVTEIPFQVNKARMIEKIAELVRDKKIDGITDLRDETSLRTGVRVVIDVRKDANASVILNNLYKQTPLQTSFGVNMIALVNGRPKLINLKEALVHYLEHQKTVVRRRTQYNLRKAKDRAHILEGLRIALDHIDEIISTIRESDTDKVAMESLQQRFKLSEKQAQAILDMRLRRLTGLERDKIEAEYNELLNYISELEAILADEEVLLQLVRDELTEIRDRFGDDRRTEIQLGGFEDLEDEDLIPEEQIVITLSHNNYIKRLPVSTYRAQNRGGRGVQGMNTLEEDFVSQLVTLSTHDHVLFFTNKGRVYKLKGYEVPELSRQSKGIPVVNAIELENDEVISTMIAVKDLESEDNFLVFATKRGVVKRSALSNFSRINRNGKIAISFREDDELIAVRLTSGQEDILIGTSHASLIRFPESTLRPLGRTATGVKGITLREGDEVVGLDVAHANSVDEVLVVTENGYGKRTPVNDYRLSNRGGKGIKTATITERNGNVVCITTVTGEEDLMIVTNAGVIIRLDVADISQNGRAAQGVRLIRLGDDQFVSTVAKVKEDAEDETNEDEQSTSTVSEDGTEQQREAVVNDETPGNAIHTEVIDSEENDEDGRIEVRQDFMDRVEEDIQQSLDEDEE

Structure (SMILES) | IC50 [1] [nM] | IC50 [2] [nM] | IC50 [3] [nM] | IC50 [4] [nM] | MIC [5] [µg/mL] | MIC [6] [µg/mL] | MIC [7] [µg/mL] | MIC [8] [µg/mL] | MIC [9] [µg/mL] | MIC [10] [µg/mL] | MIC [11] [µg/mL]
Cc1[nH]c(C(=O)Nc2nc3c(OCCN4CCOCC4)cc(C(=O)NCC#N)cc3s2)c(Cl)c1Cl | > 1000 | 520 | < 10 | 100 |  |  |  |  |  |  | 
Cc1[nH]c(C(=O)Nc2nc3c(OCc4cccc(F)c4)cc(C(=O)O)cc3s2)c(Cl)c1Cl |  | < 10 |  | < 10 | 0.0625 (≈ 0.126 µM) | 0.0625 (≈ 0.126 µM) | 0.001 (≈ 0.00202 µM) | 2 (≈ 4.05 µM) | 64 (≈ 129 µM) | > 64 | 
Cc1[nH]c(C(=O)Nc2nc3cc(O)c(C(=O)O)cc3s2)c(Cl)c1Cl | 95 | 46 | < 10 | 61 | 16 (≈ 41.4 µM) | 4 (≈ 10.4 µM) | 1 (≈ 2.59 µM) | > 64 | > 64 | 8 (≈ 20.7 µM) | > 64
Cc1[nH]c(C(=O)N(c2nc3ccc(C(=O)O)cc3s2)C2CC2)c(Cl)c1Cl | > 1000 | > 1000 |  | > 1000 | 2 (≈ 4.87 µM) | 2 (≈ 4.87 µM) | 0.25 (≈ 0.609 µM) | > 64 | > 64 | 64 (≈ 156 µM) | > 64
Cc1[nH]c(C(=O)Nc2nc3ccc(C(N)=O)cc3s2)c(Cl)c1Cl | 490 | 320 |  | 59 |  |  |  |  |  |  | 
Cc1[nH]c(C(=O)Nc2nc3ccc(C(=O)NCC#N)cc3s2)c(Cl)c1Cl | > 1000 | > 1000 |  | 310 |  |  |  |  |  |  | 
COc1ccc2nc(NC(=O)c3[nH]c(C)c(Cl)c3Cl)sc2c1 | > 1000 | > 1000 | > 1000 | > 1000 |  |  |  |  |  |  | 
Cc1[nH]c(C(=O)Nc2nc3c(OCCN)cc(C(=O)O)cc3s2)c(Cl)c1Cl | > 1000 | 160 | < 10 | 48 |  |  |  |  |  |  | 
Cc1[nH]c(C(=O)Nc2nc3c(OCc4ccccc4)cc(C(=O)NCC#N)cc3s2)c(Cl)c1Cl | > 1000 | > 1000 | < 10 | 180 | 4 (≈ 7.78 µM) | 4 (≈ 7.78 µM) | 16 (≈ 31.1 µM) | > 64 | > 64 | > 64 | > 64
Cc1[nH]c(C(=O)Nc2nc3ccc(C#N)cc3s2)c(Cl)c1Cl | > 1000 | > 1000 | > 1000 | > 1000 |  |  |  |  |  |  | 
Cc1[nH]c(C(=O)Nc2nc3ccc(-c4nnn[nH]4)cc3s2)c(Cl)c1Cl | 660 | 270 | < 10 | 25 | 16 (≈ 40.6 µM) | 16 (≈ 40.6 µM) | 1 (≈ 2.54 µM) | > 64 | > 64 | 16 (≈ 40.6 µM) | > 64
CCN(C(=O)c1[nH]c(C)c(Cl)c1Cl)c1nc2ccc(C(=O)O)cc2s1 | > 1000 | 230 | < 10 | 32 | 0.125 (≈ 0.314 µM) | 8 (≈ 20.1 µM) | 0.125 (≈ 0.314 µM) | 16 (≈ 40.2 µM) | > 64 | 16 (≈ 40.2 µM) | 32 (≈ 80.3 µM)
Cc1[nH]c(C(=O)Nc2nc3ccc(C(=O)NCCC(=O)O)cc3s2)c(Cl)c1Cl | 210 | 40 | < 10 | 71 | 32 (≈ 72.5 µM) | 8 (≈ 18.1 µM) | 2 (≈ 4.53 µM) | > 64 | > 64 | 8 (≈ 18.1 µM) | > 64
Cc1[nH]c(C(=O)Nc2nc3cc(C(=O)O)ccc3s2)c(Cl)c1Cl | > 1000 | > 1000 |  | > 1000 |  |  |  |  |  |  | 
Cc1[nH]c(C(=O)Nc2nc3c(OCc4cccc(C(=O)O)c4)cc(C(=O)O)cc3s2)c(Cl)c1Cl | 170 | 13 | < 10 | < 10 |  |  |  |  |  |  | 
Cc1[nH]c(C(=O)Nc2nc3ccc(C(=O)O)cc3s2)c(Cl)c1Br | 220 | 61 | < 10 | 24 | 0.125 (≈ 0.301 µM) | 2 (≈ 4.82 µM) | 0.0625 (≈ 0.151 µM) | 4 (≈ 9.65 µM) | 8 (≈ 19.3 µM) | 2 (≈ 4.82 µM) | > 64
Cc1[nH]c(C(=O)Nc2nc3c(OCc4ccccc4)cc(C#N)cc3s2)c(Cl)c1Cl | > 1000 | > 1000 | > 1000 | > 1000 |  |  |  |  |  |  | 

Structure (SMILES) | IC50 [1] [nM] | IC50 [2] [nM] | IC50 [3] [nM] | IC50 [4] [nM] | MIC [5] [µg/mL] | MIC [6] [µg/mL] | MIC [7] [µg/mL] | MIC [8] [µg/mL] | MIC [9] [µg/mL] | MIC [10] [µg/mL] | MIC [11] [µg/mL]
Cc1[nH]c(C(=O)Nc2nc3ccc(C(=O)O)cc3s2)c(Cl)c1Cl | 500 | 66 |  |  | 1 (≈ 2.7 µM) | 0.125 (≈ 0.338 µM) | 0.125 (≈ 0.338 µM) | 4 (≈ 10.8 µM) | 8 (≈ 21.6 µM) | 1 (≈ 2.7 µM) | 4 (≈ 10.8 µM)
O=C(O)c1ccc2nc(NC(=O)c3cc(Cl)c(Cl)[nH]3)sc2c1 | 280 | > 1000 |  | 500 |  |  |  |  |  |  | 
Cc1[nH]c(C(=O)Nc2nc3c(OCc4cccs4)cc(C(=O)O)cc3s2)c(Cl)c1Cl | 300 | 88 | < 10 | < 10 | 0.0625 (≈ 0.13 µM) | 0.5 (≈ 1.04 µM) | 0.0163 (≈ 0.0338 µM) | 1 (≈ 2.07 µM) | 4 (≈ 8.29 µM) | 4 (≈ 8.29 µM) | 8 (≈ 16.6 µM)
Cc1[nH]c(C(=O)Nc2nc3ccc(C(=O)NO)cc3s2)c(Cl)c1Cl | > 1000 | > 1000 |  | 720 | 64 (≈ 166 µM) | 32 (≈ 83.1 µM) | 0.5 (≈ 1.3 µM) | > 64 | > 64 | > 64 | > 64
O=C(O)c1ccc2nc(NC(=O)c3cc(Br)c(Br)[nH]3)sc2c1 | > 1000 | 300 |  | > 1000 |  |  |  |  |  |  | 
O=C(O)c1cc(O)c2nc(NC(=O)c3cc(Br)c(Br)[nH]3)sc2c1 | 180 | 240 |  | 170 |  |  |  |  |  |  | 
Cc1[nH]c(C(=O)Nc2nc3c(O)cc(C(=O)O)cc3s2)c(Cl)c1Cl | 130 | 120 | < 10 | 22 | 16 (≈ 41.4 µM) | 4 (≈ 10.4 µM) | 2 (≈ 5.18 µM) | > 64 | > 64 | 4 (≈ 10.4 µM) | > 64
O=C(NO)c1ccc2nc(NC(=O)c3cc(Br)c(Br)[nH]3)sc2c1 | > 1000 | > 1000 |  | > 1000 |  |  |  |  |  |  | 
Cc1[nH]c(C(=O)Nc2nc3c(OCCN4CCOCC4)cc(C(=O)O)cc3s2)c(Cl)c1Cl | 220 | 66 | < 10 | 17 |  |  |  |  |  |  | 
Cc1[nH]c(C(=O)Nc2nc3c(OCc4ccccc4)cc(C(=O)O)cc3s2)c(Cl)c1Cl |  | 68 |  |  | 0.5 (≈ 1.05 µM) | 0.0625 (≈ 0.131 µM) | < 0.0212 | 2 (≈ 4.2 µM) | 2 (≈ 4.2 µM) | 1 (≈ 2.1 µM) | 16 (≈ 33.6 µM)
Cc1[nH]c(C(=O)Nc2nc3c(F)cc(C(=O)O)cc3s2)c(Cl)c1Cl | 200 | 240 | < 10 | 17 | 0.5 (≈ 1.29 µM) | 0.0625 (≈ 0.161 µM) | 0.0625 (≈ 0.161 µM) | 8 (≈ 20.6 µM) | 64 (≈ 165 µM) | 4 (≈ 10.3 µM) | 16 (≈ 41.2 µM)
Cc1[nH]c(C(=O)N(c2nc3ccc(C(=O)O)cc3s2)C(C)C)c(Cl)c1Cl | > 1000 | > 1000 |  | > 1000 |  |  |  |  |  |  | 
Cc1[nH]c(C(=O)Nc2nc3c(OCc4ccccc4)cc(C(N)=O)cc3s2)c(Cl)c1Cl | > 1000 | > 1000 |  | > 1000 |  |  |  |  |  |  | 
COc1cc(C(=O)O)cc2sc(NC(=O)c3[nH]c(C)c(Cl)c3Cl)nc12 | 160 | 390 | < 10 | 44 | 2 (≈ 5 µM) | 0.5 (≈ 1.25 µM) | 0.25 (≈ 0.625 µM) | 16 (≈ 40 µM) | 64 (≈ 160 µM) | 2 (≈ 5 µM) | 64 (≈ 160 µM)
Cc1[nH]c(C(=O)Nc2nc3c(OCc4ccc(C(=O)O)cc4)cc(C(=O)O)cc3s2)c(Cl)c1Cl | 260 | 12 | < 10 | < 10 |  |  |  |  |  |  | 
Cc1[nH]c(C(=O)Nc2nc3c(OCc4ccccc4)cc(-c4nnn[nH]4)cc3s2)c(Cl)c1Cl |  | 89 |  | 26 | 4 (≈ 7.99 µM) | 4 (≈ 7.99 µM) | 0.125 (≈ 0.25 µM) | > 64 | > 64 | > 64 | > 64
